High-throughput results (PubChem)
PKA-R2B act = PKA-R2B complex activation; P22694+P31323; PKA-R2B holoenzyme dissociation, Cy5-IP20 fluorescence polarization; R2B truncated from residue 108, S112A mutant; 0% DMSO only, 100% 113 µM cGMP; activation, % at 11.4 µM; hit rate 0.079% among 340,000;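 active means activation above a cutoff set at the mean over all compounds plus 3 SD, cut at about 18% in these data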;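 further: higher means more holoenzyme dissociation and a rise in polarization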
Target sequence (P31323 whole entry, looked up, other chains not shown, the tested form may be a part): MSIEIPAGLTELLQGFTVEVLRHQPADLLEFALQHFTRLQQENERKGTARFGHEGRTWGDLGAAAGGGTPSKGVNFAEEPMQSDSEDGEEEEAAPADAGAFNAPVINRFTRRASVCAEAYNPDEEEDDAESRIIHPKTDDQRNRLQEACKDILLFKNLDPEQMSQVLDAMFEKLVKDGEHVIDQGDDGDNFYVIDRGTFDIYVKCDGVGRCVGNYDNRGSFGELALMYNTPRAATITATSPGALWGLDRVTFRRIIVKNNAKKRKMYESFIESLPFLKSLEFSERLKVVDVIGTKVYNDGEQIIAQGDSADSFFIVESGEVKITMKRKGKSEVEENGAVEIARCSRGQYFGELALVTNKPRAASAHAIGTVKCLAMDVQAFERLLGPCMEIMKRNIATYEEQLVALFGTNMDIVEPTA
VIM-2 inh = blocks Pseudomonas aeruginosa VIM-2 metallo-beta-lactamase; hit rate 0.89% among 290,000; purified VIM-2, nitrocefin hydrolysis, epi-absorbance fluorescence; inhibition, % at 5.6 µM;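 active means inhibition above the mean of all tested compounds plus 3 SD, cutoff set per screening run, cut at about 7.5% in these data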;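 further: red hydrolysis product quenches plate fluorescence so inhibitors raise well fluorescence; 0% = enzyme with DMSO and 100% = DMSO without enzyme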
bovine MsrA act = activates bovine MsrA enzyme. hit rate 0.3% among 360,000. purified bovine MsrA, absorbance read-out. AID 602163. activation, % at 10.6 µM; in the data active means activation above about 7.5%;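 further: 0% = vehicle and 100% = reference activator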
PKA-R1A activ = activates the PKA-R1A holoenzyme complex; P00514+P68181; PKA-R1A dissociation, Cy5-IP20 fluorescence polarization; scaled: DMSO 0%, 113 µM cGMP 100%; activation, % at 11.4 µM; hit rate 0.083% among 340,000; AID 504707;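 active means percent activation above the mean of all tested compounds plus 3 SD, cut at about 19% in these data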;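 further: higher means more PKAc released from R1A so a rise in polarization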
MsrA inh = inhibitors of bovine MsrA; purified bovine MsrA, absorbance read-out; inhibition, % at 15.5 µM; hit rate 0.75% among 360,000; AID 651718; in the data active means inhibition above about 4.5%;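 further: 0% = vehicle wells with enzyme and 100% = reference inhibitor wells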
IMP-1 inh-1 = inhibitors of Pseudomonas aeruginosa IMP-1 metallo-beta-lactamase; purified IMP-1, nitrocefin hydrolysis, epi-absorbance fluorescence; inhibition, % at 5.6 µM; hit rate 0.45% among 290,000;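 active means inhibition above the mean plus 3 SD of all compounds in the same screening run, cut at about 4.5% in these data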;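 further: 0% = IMP-1 with DMSO and 100% = DMSO wells lacking enzyme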
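System: Purified IMP-1 | Read-out basis: Percent enzyme inhibition | Controls: IMP-1 with DMSO as 0%, enzyme-free DMSO as 100% | Replicates: One well per compound | Doses: 5.6 µM nominal single concentration | Detection: Epi-absorbance fluorescence, 480 nm excitation, 530 nm emission | Incubation: 25 °C, 15 min preincubation, 25 min reaction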
IMP-1 inh-2 = blocks IMP-1 metallo-beta-lactamase in VIM-2 selectivity screen; AID 1856; inhibition, % at 5.6 µM; shares compounds with VIM-2 inh; purified IMP-1, nitrocefin hydrolysis, epi-absorbance fluorescence; 1,300 tested, under 10 active; call rule not given here;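 further: 0% = enzyme with vehicle and 100% = vehicle without enzyme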
VIM-2 FRET ctr = counter-screen for VIM-2 inhibitors: epi-absorbance artifacts via FRET | purified VIM-2, CCF2 FRET substrate hydrolysis | shares compounds with VIM-2 inh | hit rate 23% among 1,300 | inhibition, % at 5.6 µM;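 active means inhibition above the mean of all tested compounds plus 3 SD, cut at about 19% in these data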;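 further: 0% = VIM-2 plus DMSO and 100% = no enzyme wells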
TEM-1 counter = TEM-1 inhibition, counter-screen for VIM-2 inhibitors; inhibition, % at 5.6 µM; shares compounds with VIM-2 inh; Purified TEM-1, nitrocefin hydrolysis, epi-absorbance fluorescence; hit rate 3% among 1,300; AID 1866;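 active means inhibition above that campaign's mean inhibition plus 3 SD, cut at about 0.46% in these data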;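 further: 0% = TEM-1 with DMSO and 100% = TEM-1 with 100 µM potassium clavulanate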
VIM-2 confirm 2 = confirmation of P. aeruginosa VIM-2 metallo-beta-lactamase inhibitors | shares compounds with VIM-2 inh | hit rate 96% among 1,300 | inhibition, % at 5.6 µM | purified VIM-2, nitrocefin hydrolysis, epi-absorbance;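 active means inhibition of the VIM-2 beta-lactamase enzyme above about 11% from the earlier first-round screen, limit read from the data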;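 further: 0% = VIM-2 with DMSO and 100% = buffer wells without enzyme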
* = called active by the depositor; nt = not tested or not shown. The list is not random: actives were taken first. Their share in the collection is about 2.1%.

SMILES	PKA-R2B act	VIM-2 inh	bovine MsrA act	PKA-R1A activ	MsrA inh	IMP-1 inh-1	IMP-1 inh-2	VIM-2 FRET ctr	TEM-1 counter	VIM-2 confirm 2
CCCn1c(SCC(=O)NC2CC2)nnc1-c1ccccn1	-8.9	1.8	-5.4	-0.7	-0.3	0.3	nt	nt	nt	nt
CCc1cc(=O)oc2c(C)c(OCC(=O)NCCCn3ccnc3)ccc12	1.2	23.1*	-2.6	-0.2	0.8	-0.1	-2.7	-1.4	-7.4	34.0*
CCCc1cc(=O)oc2c3c(cc(OCC(=O)N[C@@H](C)C(=O)O)c12)OC(C)(C)CC3	-2.9	17.5*	-5.1	9.7	3.9	-0.1	-2.7	40.6*	-3.3	24.4*
Brc1ccc(-c2ccc(CNCc3ccccn3)o2)cc1	-5.8	38.8*	-1.8	-0.5	-0.5	-0.4	-3.5	-15.2	-6.1	50.5*
Cc1csc2c(C#N)c(=O)c3c(n12)CCC3	6.4	13.9*	-3.1	-1.4	3.1	-0.9	-3.7	-6.0	-8.6	21.7*
COc1ccc(NC(=O)Nc2ccc3c(c2)C(=O)N([C@@H](C)CO)C[C@@H](C)[C@@H](CN(C)S(=O)(=O)c2cn(C)cn2)O3)cc1	-5.7	nt	-7.6	-5.4	0.1	nt	nt	nt	nt	nt
C=CCNC(=S)N/N=C(\C)c1ccc(-n2ccnc2)cc1	-1.4	66.4*	-13.3	-1.8	0.8	-1.0	-2.8	-7.0	-7.7	80.4*
COc1cc(C(=O)Nc2ccccc2SCc2cc(=O)n3nc(C)sc3n2)cc(OC)c1OC	8.1	-4.9	-3.6	-7.8	0.7	-3.7	nt	nt	nt	nt
COc1ccc(NC(=O)N(C)C[C@H]2OCc3cnnn3CCCC(=O)N([C@H](C)CO)C[C@@H]2C)cc1	-0.8	nt	-9.1	-2.8	1.4	nt	nt	nt	nt	nt
Cc1occc1-c1nnc(SCC(=O)Nc2c(F)cccc2F)n1C	1.4	nt	-0.6	-5.3	0.3	nt	nt	nt	nt	nt
O=C1C(=Cc2ccco2)C(=O)c2ccccc21	5.1	31.5*	-3.0	14.1	1.2	-0.7	-3.3	-3.7	-9.7	3.6
Nc1nonc1C(=O)N/N=C/c1ccc(-c2cccc(C(=O)O)c2)o1	nt	-0.7	nt	nt	nt	-1.2	nt	nt	nt	nt
Cc1nn(CC(=O)NCCCN2CCC(N3CCCCC3)CC2)c(=O)c2cc(-c3ccccc3)nn12	-3.7	22.3*	-1.3	-7.5	-0.5	-2.5	-4.3	-1.0	-5.7	36.5*
COCCCNC(=O)c1cc2c(=O)n3cccc(C)c3nc2s1	-3.8	17.8*	-4.0	5.4	0.8	-4.2	-2.2	-5.2	-1.7	23.2*
CCCCc1cc(=O)oc2cc(OC(C)C(=O)NCCN3CCOCC3)ccc12 (stereo unspecified)	10.2	nt	-5.3	-5.4	1.6	nt	nt	nt	nt	nt
CCOC(=O)c1sc2nc(C)nc(NCc3cccnc3)c2c1C	-2.2	23.9*	-3.2	-8.5	-1.1	-3.4	-2.6	-3.9	-6.4	50.3*
COc1ccc(-c2cc(NC(=O)Cc3c(C)[nH]c4ccccc34)ccc2Nc2cccnc2)cc1F	nt	nt	nt	nt	0.0	nt	nt	nt	nt	nt
COc1cccc(C(=O)N[C@H](C(=O)N2CCC[C@H]2C(=O)NC2CCCC2)C2CCCCC2)c1	nt	nt	nt	nt	-0.5	nt	nt	nt	nt	nt
CC(=O)c1cccc(N(C(=O)Cn2nnc3ccccc32)C(C(=O)NC2CCCCC2)c2cn(C)nc2C)c1 (stereo unspecified)	-2.5	-2.3	-8.0	-0.8	-0.4	-1.7	nt	nt	nt	nt
CCOC(=O)c1cccc(S(=O)(=O)N(CCO)Cc2cc3cc(OC)ccc3[nH]c2=O)c1	-2.2	-0.6	-4.5	-0.1	nt	-3.1	nt	nt	nt	nt
O=c1c(-c2ccccc2)c(O)c2c(n1-c1ccccc1)CCCC2	3.4	-0.8	-1.9	-3.9	1.6	0.0	nt	nt	nt	nt
Cc1ccc2c(c1)c1nc3ccccc3nc1n2CCN1CCOCC1	-8.4	2.2	-12.5	-19.1	0.9	-3.5	nt	nt	nt	nt
